Bioassay records as filed in PubChem.
OX1R antag-1: blocks the human orexin 1 receptor. O43613. OX1R-expressing cells, FRET antagonist read-out. inhibition, % at 6.6 µM. 330,000 compounds, 1.8% hits; in the data active = inhibition mostly above about 38%, no sharp cut-off; inactive = mostly below about 40%;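 note: 0% = agonist challenge alone and 100% = reference antagonist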
CHO parental Ca: counter-screen for OX1R antagonists: effect in parental CHO cells. parental CHO-K1, ATP-induced calcium, Fluo-8 fluorescence. inhibition, % at 5.6 µM. 330,000 compounds, 0.63% hits;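 active = inhibition above that plate's mean sample inhibition plus 3 SD, cut at about 26% in these data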;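 note: 0% = ATP-challenged DMSO wells and 100% = DMSO wells without ATP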
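Test system: parental CHO cells; detection: calcium-sensitive Fluo-8 fluorescence; evaluation: percent inhibition of calcium signal; also added: ATP as calcium-mobilizing challenge; repeats: one well per compound; control set: ATP-challenged DMSO wells low, unchallenged DMSO wells high; compound: single nominal dose of 5.6 µM per compound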
TAAR1 ag: agonists of human TAAR1 | Q96RJ0 | activation, % at 3 µM | 360,000 compounds, 0.99% hits | CHO RD-HGA16 TAAR1, Fluo-8 calcium fluorescence; vehicle wells 0%, saturating PEA agonist 100%;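 active = activation above the mean activation of all test compounds in the run plus 3 SD, cut at about 38% in these data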
Target sequence (Q96RJ0 whole entry, looked up): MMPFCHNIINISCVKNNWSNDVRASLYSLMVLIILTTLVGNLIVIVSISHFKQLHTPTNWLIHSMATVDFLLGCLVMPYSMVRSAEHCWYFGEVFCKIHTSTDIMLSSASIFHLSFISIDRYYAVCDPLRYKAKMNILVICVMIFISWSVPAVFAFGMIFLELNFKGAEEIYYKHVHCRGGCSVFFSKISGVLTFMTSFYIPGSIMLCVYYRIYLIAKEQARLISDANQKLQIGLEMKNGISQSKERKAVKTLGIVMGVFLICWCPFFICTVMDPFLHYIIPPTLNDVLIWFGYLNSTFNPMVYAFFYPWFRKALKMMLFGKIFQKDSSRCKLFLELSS
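Test system: RD-HGA16 (CHO) cells co-expressing Gα16 and hTAAR1 / Benchmarks: DMSO vehicle as 0%, PEA at EC100 as 100% / Repeats: no replicates (n 1) / Measure: % activation from peak over basal fluorescence ratio, DMSO-to-PEA scaled / Timing: 17-24 h plating, Fluo-8 75 min 37 °C, 30 min RT / Technique: kinetic Fluo-8 calcium fluorescence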
TAAR1 antag: antagonists of human TAAR1; inhibition, % at 3 µM; AID 624466; 360,000 compounds, 1.5% hits; Q96RJ0; CHO RD-HGA16 TAAR1, Fluo-8 calcium fluorescence, antagonist;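 active = inhibition above a per-plate cutoff, the mean inhibition of test compounds on that plate plus 3 SD, cut at about 49% in these data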;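 note: 0% = DMSO plus EC80 beta-PEA response and 100% = DMSO alone without agonist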
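Test system: CHO RD-HGA16 cells bearing hTAAR1 | Reagent: β-PEA, EC80 | Compound dosing: 3 µM, single point | Schedule: Dye loading 75 min at 37 °C, then 30 min room temperature | Signal: Calcium fluorescence with Fluo-8 | Evaluation: Percent inhibition of PEA-evoked calcium signal, max/basal emission ratio | Control set: DMSO-only wells and EC80 β-PEA-stimulated wells | Repeats: Singlicate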
GPR7 antagonist: human neuropeptides B/W receptor 1 antagonism | 290,000 compounds, 1.1% hits | P48145 | GPR7-expressing cells, fluorescence antagonist assay | inhibition, % at 4.4 µM; in the data active = inhibition above about 16%, passing the limit was not always enough;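 note: cells stimulated with the agonist NPW; 0% = agonist with vehicle and 100% = vehicle without agonist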
Target sequence (P48145 whole entry, looked up): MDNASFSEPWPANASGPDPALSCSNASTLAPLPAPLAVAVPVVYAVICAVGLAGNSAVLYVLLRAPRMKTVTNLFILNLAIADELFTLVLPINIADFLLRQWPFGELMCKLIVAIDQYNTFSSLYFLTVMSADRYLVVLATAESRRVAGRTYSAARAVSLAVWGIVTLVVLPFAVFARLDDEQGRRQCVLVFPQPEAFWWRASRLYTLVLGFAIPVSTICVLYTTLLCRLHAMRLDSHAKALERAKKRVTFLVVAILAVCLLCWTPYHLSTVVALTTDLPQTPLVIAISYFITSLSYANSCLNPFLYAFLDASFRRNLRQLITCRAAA
OX1R antag-2: antagonists of human orexin 1 receptor; CHO/OX1R cells, Fluo-8 calcium fluorescence, orexin A; inhibition, % at 5 µM; 330,000 compounds, 0.43% hits; O43613; AID 434989;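 active = inhibition above its plate's threshold, mean inhibition of all tested compounds on the plate plus 3 SD, cut at about 37% in these data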;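 note: 0% = orexin A challenge wells and 100% = SB-334867-A antagonist wells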
TAAR1 ag conf: human TAAR1 agonism, confirmed; shares compounds with TAAR1 ag; CHO RD-HGA16 TAAR1, Fluo-8 calcium fluorescence; scaled: DMSO 0%, maximal phenethylamine 100%; activation, % at 3 µM; 2,400 compounds, 82% hits; AID 651783;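 active = activation above a cutoff set at the run's mean compound activation plus 3 SD, cut at about 39% in these data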
Ga16 nonsel ag: nonselective agonism, TAAR1 counter-screen | shares compounds with TAAR1 ag | CHO-Ga16 parental, Fluo-8 calcium fluorescence; normalized to maximal ATP response, DMSO zero | activation, % at 3 µM | 2,400 compounds, 50% hits | AID 651787;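 active = activation above the run cutoff, the mean activation over all tested wells plus 3 SD, cut at about 12% in these data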;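 note: 0% = DMSO wells and 100% = maximal ATP response on the peak over basal ratio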
TAAR1 desens: TAAR1 response desensitization, agonist counter-screen; shares compounds with TAAR1 ag; CHO RD-HGA16 hTAAR1, Fluo-8 calcium, beta-PEA response inhibition; inhibition, % at 3 µM; 2,400 compounds, 46% hits; AID 651951;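 active = inhibition above the run cutoff, the mean inhibition of all test compounds plus 3 SD, cut at about 49% in these data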;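 note: beta-PEA stimulus applied at its EC80; loss of beta-PEA calcium signal after compound pretreatment read as receptor desensitization; 0% = DMSO with beta-PEA at EC80 and 100% = DMSO alone without agonist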
Ga16 antag count: counter-screen for TAAR1 agonists: nonselective Ga16 antagonists | shares compounds with TAAR1 ag | CHO-Ga16 ATP-induced calcium, Fluo-8 fluorescence | inhibition, % at 3 µM | 2,400 compounds, 39% hits | AID 651952;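 active = inhibition above the plate's mean compound inhibition plus 3 SD, computed per plate, cut at about 22% in these data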;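 note: 0% = EC80 ATP with DMSO and 100% = DMSO wells without ATP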
* marks the source's active call; other numbers are inactive results; · = no result shown. A selection: hits, their analogues and other compounds. The true share with any hit is near 4.6%.

SMILES | OX1R antag-1 | CHO parental Ca | TAAR1 ag | TAAR1 antag | GPR7 antagonist | OX1R antag-2 | TAAR1 ag conf | Ga16 nonsel ag | TAAR1 desens | Ga16 antag count
C[C@]12Cc3ccccc3C1CC1=N[C@@H](c3ccc(C(F)(F)F)cc3)O[C@@]13C[C@@H]2C(=O)N3Cc1ccncc1 (some centres not stated) | · | · | 6 | 41 | · | · | · | · | · | ·
Cc1ccc(-c2cc(C(=O)NC3CCCC3)no2)cc1 | 13 | -5 | 51* | 13 | -7 | -20 | 10 | 6 | 7 | 13
O=C(Nc1ccc(Cl)cc1)Nc1ccc(N2CCOCC2)cc1 | 12 | 9 | 66* | 79* | -5 | -3 | 49* | 13* | 49* | 22*
CN(C)S(=O)(=O)c1ccc(-c2ccccc2)cc1 | 2 | 1 | 28 | 5 | 3 | 7 | · | · | · | ·
CCCCn1nc(C(=O)Nc2cc(C(F)(F)F)ccc2N2CCOCC2)ccc1=O | 16 | -38 | -2 | 11 | · | -31 | · | · | · | ·
COc1ccc(/C=C2\SC(=S)N(CCCCCC(=O)Nc3cc(C)on3)C2=O)cc1OC | 1 | -11 | 0 | -19 | -10 | -21 | · | · | · | ·
NCCOc1ccc(C23CC4CC(CC(C4)C2)C3)cc1 | -2 | 7 | 81* | 16 | 5 | 2 | 94* | 60* | 81* | 76*
COC(=O)Cn1nnnc1-c1nc2cc(C)c(C)cc2[nH]c1=O | · | · | 0 | -2 | · | · | · | · | · | ·
COc1cccc2sc(Nc3nnc(-c4ccc(F)cc4)o3)nc12 | 10 | 12 | 10 | 4 | -18 | -4 | · | · | · | ·
N#Cc1nc(-c2ccc(Cl)cc2)oc1NCCc1ccccn1 | 8 | -2 | 45* | -10 | -4 | -13 | 8 | 7 | 22 | 16
Cn1c(=O)c2sccc2n(Cc2ccccc2)c1=O | 8 | -3 | 2 | 2 | -12 | -2 | · | · | · | ·
CC(C)c1ccccc1NC(=O)Cn1c(/C=C/c2ccccc2)nc2ccccc21 | 9 | -15 | · | · | -9 | -23 | · | · | · | ·
CC(C)[C@H](NC(=O)c1cccs1)C(=O)N1CCC[C@H]1C(=O)NCc1ccccc1 | · | · | 1 | -9 | · | · | · | · | · | ·
COc1ccc(CCNC(=O)/C=C/C(=O)O)cc1 | 3 | 3 | 62* | 30 | -7 | -12 | 81* | 2 | 50* | 5
c1ccc2c(c1)nnn2Cn1nnc2ccccc21 | · | · | 2 | -16 | · | · | · | · | · | ·
O=C(Nc1ccc(N2CCOCC2)cc1)Nc1ccc(Cl)c(Cl)c1 | 19 | 51* | 65* | 90* | -7 | 45* | 40* | 30* | 89* | 62*
COc1ccc(/C=C/C(=O)NC(=S)NNC(=O)c2cccs2)cc1 | 3 | 6 | 100* | 73* | -3 | -18 | 69* | 51* | 50* | 41*
CC1C(c2ccccc2)OCCN1C(=S)NC(=O)c1ccccc1 (configuration not stated) | · | · | 32 | -10 | · | · | · | · | · | ·
Cc1ccc(O)c(NC(=O)CSc2n[nH]c(-c3ccccc3)n2)c1 | 36 | 13 | 7 | -7 | -11 | 8 | · | · | · | ·
CC(C)CC(=O)Nc1ncc([N+](=O)[O-])s1 | 24 | -4 | 2 | -18 | 11 | 3 | · | · | · | ·
CCOC(=O)N1CCC(NC(=O)CCC(=O)N2CCOc3ccc(C)cc32)CC1 | 6 | -16 | 5 | -13 | 5 | -23 | · | · | · | ·
Cc1cccc(C(=O)NC(NCc2ccco2)C(Cl)(Cl)Cl)c1 (configuration not stated) | 29 | -17 | -4 | 9 | -18 | -14 | · | · | · | ·
C=CCC[C@@H](Cc1ccc(F)cc1)C(=O)OC[C@H](C)NC(=O)[C@@H](CC=C)CC(=O)N(CCO)Cc1ccccc1 | 8 | -36 | 1 | -2 | · | -36 | · | · | · | ·
CN1C(C(=O)NCCc2cccs2)CC2Cn3c(nc4cc5ccccc5cc43)C21 (configuration not stated) | 30 | -11 | 78* | 51* | · | -14 | 92* | 15* | 83* | 11
O=C(NC1=C(Nc2ccc(Cl)cc2)C(=O)c2ccccc2C1=O)c1ccccc1 | 56 | -27 | 8 | 26 | -6 | -11 | · | · | · | ·
SMILES | OX1R antag-1 | CHO parental Ca | TAAR1 ag | TAAR1 antag | GPR7 antagonist | OX1R antag-2 | TAAR1 ag conf | Ga16 nonsel ag | TAAR1 desens | Ga16 antag count
S=C(NCCc1ccccc1)Nc1c(Cl)cccc1Cl | 17 | -23 | 68* | 36 | -5 | -36 | 78* | 0 | 80* | 9
Cc1nn(CC(=O)N2CCN(c3ccc(Cl)cc3)CC2)c(=O)c2cccn12 | 3 | -7 | 1 | -19 | 1 | -16 | · | · | · | ·
O=[N+]([O-])c1ccc(N2CCN(c3ccccc3)CC2)cc1 | -4 | 7 | 2 | -3 | 2 | -6 | · | · | · | ·
COc1ccc(-c2nnc(C)c3nocc23)cc1 | 12 | -9 | 0 | -10 | -7 | 1 | · | · | · | ·
CCOC(=O)c1nn(-c2ccccc2)c(C(=O)OCC)c1N | -4 | -15 | 13 | -6 | -8 | -5 | · | · | · | ·
C=C(C)CN(CC)C(=O)COc1ccc(S(=O)(=O)Nc2ccc(OC)cc2)cc1 | 9 | -4 | 63* | 14 | 8 | 2 | 59* | 30* | 23 | 22*
Oc1c(C(c2ccccc2)N2CCc3ccccc3C2)sc2ncnn12 (configuration not stated) | 5 | 0 | 65* | -13 | -10 | -11 | 61* | 0 | 26 | 12
CCOC(=O)CCn1cnc2ccc([N+](=O)[O-])cc2c1=O | 36 | -5 | 5 | -21 | -8 | -12 | · | · | · | ·
Cc1ccc(-n2sc3ccccc3c2=O)cc1S(=O)(=O)N1CCCCC1 | 18 | 11 | 70* | 16 | 7 | 8 | 17 | 14* | 17 | 16
CN(C)c1ccc(C(=O)OCC(=O)Nc2ccc(N3CCOCC3)cc2)cc1 | 6 | -4 | 51* | -6 | -13 | 3 | 2 | 10 | 8 | 1
CCN(CC)CCCN1C(=O)CSC1c1ccc2c(c1)OCO2 (configuration not stated) | 30 | 4 | 1 | -11 | -12 | -21 | · | · | · | ·
CS(=O)(=O)Nc1ccc(F)cc1 | · | · | 1 | -6 | · | · | · | · | · | ·
